Experimental data from different studies.
Lines come from different studies, so protocols differ. pEC50, pIC50: −log10 of the molar value.
Organism: Trypanosoma brucei
Read-out: parasite growth

NC(=O)C1CCN(C(=O)c2ccc(NCc3cnc4nc(N)nc(N)c4n3)cc2)CC1 — inhibition (resazurin; 10 µM, 72 h): 12%
NS(=O)(=O)c1ccc(Nc2cc(-c3ccc(O)c(F)c3)n[nH]2)cc1 — pEC50: 5.20
COc1ccc(Oc2ccc(CNCc3cnc4nc(N)nc(N)c4n3)cc2)cc1 — inhibition (resazurin; 10 µM, 72 h): 31%
N=C(N)c1ccc(OCCCCCOc2ccc(C(=N)N)cc2)cc1 — pIC50 (resazurin; RHODESIENSE STIB900): 8.74
Cc1ccc2nc(-c3ccc(F)c(F)c3)c(CN3CCC(Cc4ccccc4)CC3)n2c1 — EC90 (48 h): 18100 nM
Cc1ccc(C(=O)Nc2ccc(S(=O)(=O)O)c3cc(S(=O)(=O)O)cc(S(=O)(=O)O)c23)cc1NC(=O)c1cccc(NC(=O)Nc2cccc(C(=O)Nc3cc(C(=O)Nc4ccc(S(=O)(=O)O)c5cc(S(=O)(=O)O)cc(S(=O)(=O)O)c45)ccc3C)c2)c1 — pIC50 (resazurin; RHODESIENSE): 7.30
C[C@@H](Oc1cc(-n2cnc3ccc(OCC4CCN(C)CC4)cc32)sc1C(N)=O)c1ccccc1Cl — pEC50: 7.80
CCCOC(=O)C1CCN(C(=O)c2ccc(N(C)Cc3cnc4nc(N)nc(N)c4n3)cc2)CC1 — inhibition (resazurin; 10 µM, 72 h): 51%
N=C(N)c1ccc(OCCCCCOc2ccc(C(=N)N)cc2)cc1 — pEC50: 8.91
COc1c(Br)cc(Br)cc1CN[C@H]1CCCN(c2nc3nc(Cl)ccc3[nH]2)C1 — pEC50: 7.40
COc1cc(N2CCN(C(C)C)CC2)ccc1Nc1nc(Nc2ccc(F)cc2C(N)=O)c2cc[nH]c2n1 — pEC50: 6.70
Cc1ccc2nc(-c3ccc(F)c(F)c3)c(CN3CCN(C4CCCCC4)CC3)n2c1 — pEC50 (48 h): < 4.70
COC(=O)C1CCN(C(=O)c2ccc(NCc3cnc4nc(N)nc(N)c4n3)cn2)CC1 — inhibition (resazurin; 10 µM, 72 h): 10%
CONC(=O)CN1C(=O)CNC2(C1=O)C1CC3CC(C1)CC2C3 (stereo not shown) — pIC50 (pH 7.4, blood stage): 3.27
OC(c1ccccc1)c1ccccc1 — pEC50: < 4.00
Nc1nc(N)c2nc(CNc3ccc(C(=O)N4CCC(C(=O)O)CC4)cc3)cnc2n1 — inhibition (resazurin; 10 µM, 72 h): 8%
ClCCOC1c2ccccc2CCc2ccccc21 — pEC50: 4.55
Fc1ccc(-c2ncn(C3CCNCC3)c2-c2ccnc(Oc3ccc(Oc4ccccc4)cc3)n2)cc1 — pEC50: 6.10
CCOC(=O)C1CCCN1C(=O)c1ccc(NCc2cnc3nc(N)nc(N)c3n2)cc1 (stereo not shown) — inhibition (resazurin; 10 µM, 72 h): 30%
CS(=O)(=O)CCNCc1ccc(-c2ccc3ncnc(Nc4ccc(OCc5cccc(F)c5)c(C(F)(F)F)c4)c3c2)o1 — pEC50: 5.70
O=C(Cn1ccnc1[N+](=O)[O-])NCc1ccccc1 — pIC50: 4.02
O=[N+]([O-])c1c(CS(=O)(=O)c2ccccc2)nc2c(-c3cccc(C(F)(F)F)c3)cc(Cl)cn12 — pIC50 (resazurin; trypomastigote): 6.80 to 7.40
O=C(Nc1ccc2c(c1)B(O)OC2)Nc1ccc(F)c(C(F)(F)F)c1 — pIC50 (RHODESIENSE STIB900): 6.28
COC(=O)C1CCN(C(=O)c2ccc(N(CCO)Cc3cnc4nc(N)nc(N)c4n3)cc2)CC1 — inhibition (resazurin; 10 µM, 72 h): 9%
COc1cc(Nc2ncc3c(C)nc(-c4cccc(Oc5ccccc5)c4)n3n2)cc(OC)c1OC — pEC50: 6.10
CN(C)CCCN1c2ccccc2Sc2ccc(Cl)cc21 — pEC50 (blood stage): 5.38
C#CCN(Cc1cnc2nc(N)nc(N)c2n1)c1ccc(C(=O)N2CCC(C(=O)OC)CC2)cc1 — inhibition (resazurin; 10 µM, 72 h): 23%
[O-][S+]1CCN(Cc2ccc(-c3ccc4ncnc(Nc5ccc(OCc6ccccc6)c(Cl)c5)c4c3)o2)CC1 — pEC50: 6.20
COc1ccc(C(=O)Nc2ccc(NC(=N)N)c(OCc3cc(OC)ccc3OC)c2)cc1 — pIC50: 6.10
Cc1ccc2nc(-c3ccc(Cl)cc3)cn2c1 — pEC50 (48 h): 4.98
CCCN1CCC(c2ccc(Nc3nc(Nc4cc(F)ccc4C(N)=O)c4cc[nH]c4n3)c(OC)c2)CC1 — pEC50: 5.80
